Measurements of several laboratories.
Protocols differ between the studies behind these lines.
CHEK1: Serine/threonine-protein kinase Chk1 (CHEK1, Homo sapiens, UniProt O14757)
SLC6A3: Sodium-dependent dopamine transporter (SLC6A3, Homo sapiens, UniProt Q01959)
HDAC5: Histone deacetylase 5 (HDAC5, Homo sapiens, UniProt Q9UQL6)
PTPN22: Tyrosine-protein phosphatase non-receptor type 22 (PTPN22, Homo sapiens, UniProt Q9Y2R2)
TNK2: Activated CDC42 kinase 1 (TNK2, Homo sapiens, UniProt Q07912)

SMILES | target | test | setting | IC50
COC(=O)Cc1ccc2c(c1)NC(=O)c1cc(C)c(-c3cccc(NC(C)=O)c3)cc1N2 | CHEK1 | enzyme activity, inhibitor |  | > 10000 nM
O=C1NC(=O)C(Cc2ccc3cc(OCc4ccccc4F)ccc3c2)S1 (stereo not drawn) | Pantothenate kinase 3 (PANK3, Homo sapiens, UniProt Q9H999) | enzyme activity, inhibitor, radiometric |  | 5000 nM
OCc1ccc2c(c1)-c1n[nH]c(-c3ccc(-c4ccc(O)cc4)cc3)c1C2 | CHEK1 | enzyme activity, inhibitor |  | 4.4 nM
CCN(CC)C(=O)c1cnn2c(-c3cccc(C(F)(F)F)c3)ccnc12 | Toll-like receptor 8 (TLR8, Homo sapiens, UniProt Q9NR97) | reporter gene |  | > 20000 nM
Fc1ccc(C(c2ccc(F)cc2)c2nnnn2CCCCN2CCC(c3ccccc3)CC2)cc1 | SLC6A3 | transporter uptake, inhibitor |  | 55.7 nM
Nc1ccc(-c2ccncc2)cc1NC(=O)N1CCCC1 | HDAC5 | enzyme activity, inhibitor |  | > 33300 nM
O=C(O)C(=O)CC(=O)c1cccc(N(Cc2ccccc2)Cc2ccccc2)c1 | PTPN22 | enzyme activity, inhibitor, absorbance | pH 7 | 73000 nM
COC(=O)Cc1ccc2c(c1)NC(=O)c1ccc(-c3cc(OC)ncc3C)cc1N2 | CHEK1 | enzyme activity, inhibitor |  | 7.79 nM
CSc1ccc(/C=C2/C(C)=C(CC(=O)O)c3cc(F)ccc32)cc1 | Dual specificity calcium/calmodulin-dependent 3',5'-cyclic nucleotide phosphodiesterase 1C (PDE1C, Homo sapiens, UniProt Q14123) | enzyme activity, inhibitor |  | > 100000 nM
C/C(=N\O)c1ccc(-c2cccc(O)c2)c(Cl)c1O | Solute carrier family 2, facilitated glucose transporter member 1 (SLC2A1, Homo sapiens, UniProt P11166) | transporter uptake, inhibitor, radiometric |  | 15700 nM
Fc1ccc(C(c2ccc(F)cc2)c2nnnn2CCCCN2CCN(Cc3ccccc3)CC2)cc1 | SLC6A3 | transporter uptake, inhibitor |  | 144 nM
CCCC[C@H](NC(=O)C1CN(C)C1)c1ncc(-c2cc3ccccc3nc2OC)[nH]1 | HDAC5 | enzyme activity, inhibitor |  | > 30000 nM
COc1cccc(CN(C(=O)CC(C)(C)C)[C@H]2C[C@@H](C(=O)N3CCNCC3)N(Cc3ccc4c(c3)OCO4)C2)c1 | Protein smoothened (SMO, Homo sapiens, UniProt Q99835) | reporter gene, inhibitor, luciferase |  | 1500 nM
CCn1ncc2c1-c1cnc(N)c(c1)O[C@H](C)c1cc(F)ccc1-c1nn(C)nc1C2 | TNK2 | enzyme activity, inhibitor, radiometric |  | 77 nM
Clc1ccc(C(c2ccccc2)c2nnnn2CCCN2CCC(CCCc3ccccc3)CC2)cc1 (stereo not drawn) | SLC6A3 | transporter uptake, inhibitor |  | 843 nM
COc1cc(O)c(C(CC(=O)Nc2ccc(C)cc2)c2ccc3c(c2)OCO3)c(OC)c1 (stereo not drawn) | Nuclear receptor ROR-gamma (Mus musculus, UniProt P51450) | reporter gene |  | > 50000 nM
COc1cc(N2CCN(C)CC2)ccc1Nc1ncc2c(n1)N(C)c1ccccc1C(=O)N2CC(F)(F)F | TNK2 | cell-free assay, TR-FRET |  | 5000 nM
COc1cc(-c2cc3c(cc2C)C(=O)Nc2cc(CC(=O)Nc4ccc(N5CCOCC5)cc4)ccc2N3)ccc1[N+](=O)[O-] | CHEK1 | enzyme activity, inhibitor |  | 64.4 nM
N=C(NCCCSC[C@H]1O[C@@H](n2cnc3c(NCCCc4ccccc4)ncnc32)[C@H](O)[C@@H]1O)Nc1ccccc1 | Protein arginine N-methyltransferase 1 (PRMT1, Homo sapiens, UniProt Q99873) | enzyme activity, inhibitor, fluorescence |  | 355 nM
O=C(O)c1ccc(-c2[nH]nc3c2Cc2cc(CNC4CCC(O)CC4)ccc2-3)o1 (stereo not drawn) | CHEK1 | enzyme activity, inhibitor |  | 1560 nM
S=C(SSC(=S)N1CCOCC1)N1CCOCC1 | PTPN22 | enzyme activity, inhibitor, fluorescence | pH 6.5 | 23000 nM
